The values that follow come from PubChem BioAssay AID719 (SRMLSC, 2007).

Molecules are shown by their SMILES. Hit rate of the full screen: of about 85,000 compounds, about 940 (1.1%) were called active.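 How the source made its calls: active means viability at or below 50% in the single dose screen; inactive means viability above 50%.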 The sample as a whole holds a higher share of actives than the screen did.

The nature of this experiment: antiproliferative effect on LL 47 fibroblasts – human, LL 47 cells, CellTiter-Glo luminescence, primary screen (AID 719).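 Further: compound exposure lasted 72 h before the ATP readout; 100% = median luminescence of untreated cell-only wells.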 Particulars: LL 47 human lung fibroblast viability, ATP luminescence; at 10 µM; stronger effect = lower value. Summed up: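 Material: human lung fibroblast line LL 47, low passage; Evaluation: viability percentage against median untreated-cell control; Buffer or medium: 15% FBS in IMEM; Incubation: 72 h compound exposure at 37 °C after overnight plating; Dosing: 0.1% DMSO in all compound wells; Measured by: CellTiter-Glo luminescence.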
For `CC1CCN(C(=O)c2cc3nc(C4CC4)cc(C(F)(F)F)n3n2)CC1`, the viability was 96.3% (inactive).

For `CCCn1nnc2sc3c(c2c1=O)CCC(C)C3` (stereo not drawn), the viability is 88.2% (inactive).

For the compound `COc1ccccc1NC1=NC(c2ccc(Cl)cc2)N=C(N)N1` (stereo not drawn), the viability is 45.8% (active).

Regarding `COC(=O)Nc1nc2ccc(Sc3ccccc3)cc2[nH]1`, the viability was 47.2% (active).

On to `O=C(Cn1cnc2c(nnn2Cc2ccc(F)cc2)c1=O)NCc1ccc2c(c1)OCO2`, for which the viability was 93.2% (inactive).

In the case of `CCCn1c(C(Cc2ccccc2)NC(=O)COC)nc2ccccc21` (stereo not drawn), the viability was 93.2% (inactive).

On to `CCc1ccc2c(c1)C1(NN=C(c3ccccc3)S1)C(=O)N2` (stereo not drawn), for which the viability is 32.1% (active).

Regarding `COC(=O)c1ccccc1Sc1c(/C=N/OCc2ccc(Cl)cc2)c(C(F)(F)F)nn1C`, the viability is 92.7% (inactive).

On to `Oc1c(CN2CCN(c3ccc(F)cc3)CC2)cc(Cl)c2cccnc12`, for which the viability was 22.4% (active).

Turning to `CCC(c1nnnn1C(C)(C)C)N(Cc1cc2cccc(C)c2n2nnnc12)C1CCCC1` (stereo not drawn), the viability was 95.7% (inactive).

Consider `CC1=NN(/C(=N\c2nnc(C)s2)Nc2ccccc2)[C@H](c2ccc(C)cc2)S1`, for which the viability is 89.1% (inactive).

In the case of `Cc1nc(SCC(=O)Nc2cc(C)on2)c2c3c(sc2n1)CCCC3`, the viability was 94.8% (inactive).

With `CCn1nnnc1SCC(=O)c1ccc(C)cc1C`, the viability is 99.4% (inactive).

With `Cc1cc(O)cc(O)c1C(=O)Cc1cnn(-c2ccccc2)c1`, the viability is 98.6% (inactive).

Regarding `CCNC(=O)NC(=O)C(C)OC(=O)c1cc(S(=O)(=O)N2CCCCCC2)ccc1OC` (stereo not drawn), the viability was 94.5% (inactive).

Turning to `COC(=O)COc1ccc(S(=O)(=O)Nc2ccc(NC(C)=O)cc2)cc1`, the viability was 104% (inactive).

As for `COc1ccc(-c2nnco2)cc1OC`, the viability is 103% (inactive).

Turning to `c1ccc2c(c1)C(=NC1CCCCC1)NC2=NC1CCCCC1`, the viability is 40.6% (active).

With `CCC(C(=O)NCc1ccc(OC)cc1)n1nc(C)n2c(cc3occc32)c1=O` (stereo not drawn), the viability was 95.5% (inactive).

On to `O=C(Nc1cccc(F)c1)c1ccc(S(=O)(=O)N2CCCC2)cc1`, for which the viability is 109% (inactive).

As for `COc1ccc(CNCCCO)cc1OC`, the viability was 95.2% (inactive).

With `COc1cccc2cc(C(=O)N3CCN(C(=O)c4ccccc4)CC3)c(=O)oc12`, the viability was 92.4% (inactive).

As to `CC(=O)c1cccc(NC(=O)Nc2ccc(C)cc2)c1`, the viability was 109% (inactive).

Regarding `Cc1nc(NC(=O)CN(C)S(=O)(=O)c2ccc(Cl)cc2)sc1C`, the viability is 98.6% (inactive).

As to `CC(C)(C)NC(=O)Cn1c(SCC(=O)Nc2nccs2)nc2ccccc21`, the viability was 93.8% (inactive).

Take `O=C(CSc1nc2cccnc2n1Cc1ccccc1)N1CCc2ccccc21`: the viability is 104% (inactive).

`O=C(NCCN1CCOCC1)c1c(F)c(F)c(F)c(F)c1F`: the viability was 97.6% (inactive).

In the case of `O=C(NCc1ccccc1)C1CCCN(S(=O)(=O)c2cccs2)C1` (stereo not drawn), the viability was 94.6% (inactive).

On to `Cn1c(NC(=O)c2ccc3c(c2)OCO3)cc(=O)n(C)c1=O`, for which the viability was 97% (inactive).

For `CC1(C)CCc2nc(SCc3ccccc3)c(C#N)cc2C1`, the viability was 95.3% (inactive).

Turning to `OC(CN=c1sc2ccccc2n1CC(O)COc1ccccc1)COc1ccccc1` (stereo not drawn), the viability was 86% (inactive).

Regarding `CC(C)CNC(=O)CC(c1ccccc1)c1c(O)ccc2ccccc12` (stereo not drawn), the viability is 94.7% (inactive).

Regarding `CC(C)C(=O)NC(NC(=S)NC1CCS(=O)(=O)C1)C(Cl)(Cl)Cl` (stereo not drawn), the viability is 104% (inactive).

In the case of `Cc1sc2nc(SCC(N)=O)n(C)c(=O)c2c1C`, the viability is 93.8% (inactive).

Consider `CCOc1ccc2c(c1)C(c1ccc(C)cc1)=NNC(c1ccc(C)cc1)=N2`, for which the viability was 75.9% (inactive).

Consider `Cc1cc(C)c2c(n1)nn1c(-n3ccnc3)cc(C)nc21`, for which the viability was 101% (inactive).

As for `CCOC(=O)c1c(NC(=O)CCl)sc(C(=O)N(CC)CC)c1C`, the viability is 28% (active).

For the compound `O=C(c1ccccc1Oc1ccccc1)N1CCN(c2ccc(F)cc2)CC1`, the viability is 99.7% (inactive).

For `CCOc1ccc(NC(=O)C2CCCN(C(=O)Nc3ccccc3)C2)cc1` (stereo not drawn), the viability was 105% (inactive).

`CCCc1nc(NCc2ccc3c(c2)OCO3)c2nnn(Cc3ccccc3Cl)c2n1`: the viability is 23.2% (active).

Regarding `Cc1ccc(-n2c(SCC(=O)NCc3ccc4c(c3)OCO4)nnc2-c2cccnc2)c(C)c1`, the viability is 95.8% (inactive).

As for `O=C1CCCCC(=O)c2ccccc2N1`, the viability is 96.7% (inactive).

On to `CCOC(=O)N1CCN(S(=O)(=O)c2ccc(C(=O)Nc3ccc(F)cc3F)cc2)CC1`, for which the viability was 47.5% (active).

As to `COc1ccccc1-n1nnnc1S(=O)(=O)Cc1ccc(Cl)cc1`, the viability was 25% (active).

On to `O=C(CSc1nnc(-c2ccccn2)n1-c1ccccc1)Nc1ccc2c(c1)OCO2`, for which the viability is 89.6% (inactive).

As to `COC(=O)C1=C(C(=O)OC)C2(OC1c1ccc(Br)cc1)C(=O)c1ccccc1C2=O` (stereo not drawn), the viability was 105% (inactive).

Take `CCCCNS(=O)(=O)c1ccc(S(=O)(=O)n2cnc3ccccc32)cc1`: the viability was 107% (inactive).

Turning to `COc1ccc(Nc2ncc(C(=O)N3CCN(c4ccccc4OC)CC3)c3ccccc23)cc1`, the viability was 100% (inactive).

For the compound `COCCn1c(SCc2nnc(-c3ccc(OC)c(OC)c3)o2)nc2sc3c(c2c1=O)CCC3`, the viability is 99.8% (inactive).

`COc1ccc(-c2cc(C(F)(F)F)nc(NCc3cccnc3)n2)cc1`: the viability was 87.3% (inactive).

As for `CC/C(O)=N\S(=O)(=O)c1ccc(N=NN(C)C)cc1`, the viability is 97.5% (inactive).

As for `CC(c1ccco1)N(C(=O)Nc1ccccc1)C1CCCCC1` (stereo not drawn), the viability is 97.3% (inactive).

`COc1ccc(Br)cc1CN1CCN(C(=O)c2cccc(OC)c2OC)CC1`: the viability was 94.1% (inactive).

For `CC1=C/C(=N\OS(=O)(=O)c2ccccc2)C=CC1=O`, the viability is 1.44% (active).

In the case of `Cc1ccc(S(=O)(=O)NCCN2CCOCC2)cc1C`, the viability is 108% (inactive).

Take `Cc1ccccc1CSCCNC(=O)c1ccc(Cl)c(S(=O)(=O)N2CCOCC2)c1`: the viability is 97.8% (inactive).

With `Cc1cc(C)c2c(n1)nn1c(N3CCN(c4cccc(Cl)c4)CC3)cc(C)nc21`, the viability is 36.8% (active).

For `CCc1ccc(NC(=O)CN2C(=O)CSC2=O)cc1`, the viability was 100% (inactive).

As for `C=CCn1c(SCC(=O)/C(C#N)=C(\C)N)nc2sc(C)c(C)c2c1=O`, the viability is 34.3% (active).

On to `COc1ccccc1-c1nc(C#N)c(N2CCC(C(N)=O)CC2)o1`, for which the viability was 89.3% (inactive).

Consider `CN1CCN(CC(=O)Nc2sc3c(c2C#N)CCC(C(C)(C)C)C3)CC1` (stereo not drawn), for which the viability was 2.62% (active).

Turning to `c1ccc(-c2nc(NCc3ccco3)c3ccccc3n2)cc1`, the viability is 95.9% (inactive).

Take `Fc1ccc(-n2c(Cc3ccccc3)nnc2SCc2nc(-c3ccc(Cl)cc3)no2)cc1`: the viability is 111% (inactive).

Usually viability stands for a read-out of living cells in per cent, often relative to untreated cells.
